# Source: ChEMBL document CHEMBL4346682 (Eur J Med Chem, 2019)
# Calls of active or inactive are those of the source. The rule behind the calls is not given here.
# Assays:
# HeLa [1] = assay: Antiproliferative activity against human HeLa cells measured after 3 days by Coulter counter method; type: functional, cell-based; conditions: 72 h
# L1210 = assay: Antiproliferative activity against mouse L1210 cells measured after 96 hrs by Coulter counter method; type: functional, cell-based; conditions: L1210, 96 h
# Summary of the method: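 L1210 suspension cells seeded at 60,000 cells/well with a range of compound concentrations, grown 96 h, counted in a Coulter counter. IC50 is the concentration reducing proliferation by 50%, mean ± SD of three independent experiments.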
# Tubulin (Homo sapiens) = Tubulin (Homo sapiens) (UniProt P68371+Q9H4B7+P0DPH7+P68366+Q13509+Q71U36+P04350+Q3ZCM7+P07437+P68363+Q9BQE3+Q6PEY2+Q13885+Q9BVA1+Q9BUF5); assay: Inhibition of human tubulin polymerization assessed as induction of tubulin polymerization destabilization at 30 uM by turbidimetric assay
# Tubulin (Bos taurus) = Tubulin (Bos taurus) (UniProt Q6B856+Q862L2+Q862F3); assay: Binding affinity to calf brain tubulin assessed as binding constant incubated for 30 mins in presence of R-PT by fluorescence based method
# Summary of the method: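 Competition assay with calf brain tubulin. A premixed 0.2 µM R-PT plus 0.2 µM tubulin sample was exposed to ligand at 0–70 µM in 10 mM sodium phosphate, 0.1 mM GTP, pH 7.0, incubated 30 min at 25 °C. Fluorescence read at 456 nm (excitation 374 nm). Kb fitted by competition analysis, mean of three experiments ± StdError.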
# CCRF-CEM = assay: Antiproliferative activity against human CEM cells measured after 96 hrs by Coulter counter method; type: functional, cell-based
# Summary of the method: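 CEM suspension cells seeded at 60,000 cells/well with a range of compound concentrations, grown 96 h, then counted. Medium is DMEM with 10% FBS, 0.01 M Hepes and 1 mM sodium pyruvate, 37 °C, 5% CO2.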
# HMEC-1 [2] = assay: Antiproliferative activity against human HMEC1 cells measured after 4 days by Coulter counter method; type: functional, cell-based; conditions: HMEC-1, 96 h
# HeLa [3] = assay: Cell cycle arrest in human HeLa cells assessed as accumulation at G2/M phase at 0.08 uM measured after 24 hrs by DAPI staining based HCS analysis; type: functional
# HeLa [4] = assay: Cell cycle arrest in human HeLa cells assessed as accumulation at G2/M phase at 2 uM measured after 24 hrs by DAPI staining based HCS analysis; type: functional
# HeLa [5] = assay: Cell cycle arrest in human HeLa cells assessed as accumulation at G2/M phase at 0.016 uM measured after 24 hrs by DAPI staining based HCS analysis; type: functional
# HeLa [6] = assay: Cell cycle arrest in human HeLa cells assessed as accumulation at G2/M phase at 0.4 uM measured after 24 hrs by DAPI staining based HCS analysis; type: functional
# HMEC-1 [7] = assay: Vascular disrupting activity in human HMEC1 cells at 0.4 uM after 90 mins; type: functional, cell-based
# Summary of the method: (§1)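 HMEC-1 seeded at 60,000 cells/well on matrigel (10 mg/mL, gelled 30 min at 37 °C) in DMEM with 10% FCS. After 3 h at 37 °C, once tube-like networks formed, compound was added at 2, 0.4 or 0.08 µM. After 90 min, images taken at 100× and meshes, branching points and tube length quantified.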
# HMEC-1 [8] = assay: Vascular disrupting activity in human HMEC1 cells at 0.08 to 2 uM after 90 mins; type: functional, cell-based; summary of the method: as §1
# HMEC-1 [9] = assay: Cell cycle arrest in human HMEC1 cells assessed as accumulation at G2/M phase at 0.4 uM measured after 24 hrs by propidium iodide based FACSCalibur flow cytometry; type: functional
# Summary of the method: (§2)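 HMEC-1 seeded at 125,000 cells/well in DMEM with 10% FBS and exposed to compound after 24 h. After another 24 h, DNA was stained with propidium iodide and analysed by flow cytometry within 3 h. Debris and clumps were gated out, and sub-G1, G1, S and G2/M fractions estimated with region markers.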
# HMEC-1 [10] = assay: Cell cycle arrest in human HMEC1 cells assessed as accumulation at G2/M phase at 0.08 uM measured after 24 hrs by propidium iodide based FACSCalibur flow cytometry; type: functional; summary of the method: as §2
Structure (SMILES),IC50 (HeLa [1]),IC50 (L1210),Activity (Tubulin (Homo sapiens)),Kb (Tubulin (Bos taurus)),IC50 (CCRF-CEM),IC50 (HMEC-1 [2]),Activity (HeLa [3]),Activity (HeLa [4]),Activity (HeLa [5]),Activity (HeLa [6]),Activity (HMEC-1 [7]),Activity (HMEC-1 [8]),Activity (HMEC-1 [9]),Activity (HMEC-1 [10])
COc1cccc(Oc2ccccc2NC(C)=C2C(=O)CC(c3ccccc3)CC2=O)c1 (stereo unspecified),93 nM,58 nM,Active,15.7 ×10⁶ /M,41 nM,59 nM,,,,,,,,
COc1cc2c(c(OC)c1OC)-c1ccc(OC)c(=O)cc1[C@@H](NC(C)=O)CC2,,,,,,,Active,Active,Active,Active,,,,
COc1cc([C@@H]2c3cc4c(cc3[C@H](O)[C@H]3COC(=O)[C@H]23)OCO4)cc(OC)c1OC,,,Active,,,,,,,,,,,
CC(=O)c1ccc(Oc2ccccc2NC(C)=C2C(=O)CC(c3ccccc3)CC2=O)cc1 (stereo unspecified),130 nM,190 nM,,,220 nM,180 nM,,,,,,,,
COc1ccc(Oc2ccccc2NC(C)=C2C(=O)CC(c3ccccc3)CC2=O)cc1OC (stereo unspecified),54 nM,65 nM,Active,2.24 ×10⁶ /M,160 nM,140 nM,,,,,,,,
CC(Nc1ccccc1Oc1ccc(Cl)cc1)=C1C(=O)CC(c2ccccc2)CC1=O (stereo unspecified),500 nM,250 nM,,,190 nM,260 nM,,,,,,,,
COc1cc(Oc2ccccc2NC(C)=C2C(=O)CC(c3ccccc3)CC2=O)ccc1N (stereo unspecified),33 nM,26 nM,Active,18.1 ×10⁶ /M,12 nM,29 nM,Active,Active,Active,Active,Active,Dose-dependent effect,Active,
CC(Nc1ccccc1Oc1cccc(F)c1)=C1C(=O)CC(c2ccccc2)CC1=O (stereo unspecified),550 nM,330 nM,,,170 nM,360 nM,,,,,,,,
CC(Nc1ccccc1Oc1ccc(C(C)O)cc1)=C1C(=O)CC(c2ccccc2)CC1=O (stereo unspecified),75 nM,58 nM,Active,3.13 ×10⁶ /M,120 nM,140 nM,,,,,,,,
COc1ccc(Oc2ccccc2NC(C)=C2C(=O)CC(c3ccccc3)CC2=O)cc1 (stereo unspecified),160 nM,140 nM,Active,5.23 ×10⁶ /M,120 nM,83 nM,,,,,,,,
CC(Nc1ccccc1Oc1cccc(N)c1)=C1C(=O)CC(c2ccccc2)CC1=O (stereo unspecified),82 nM,53 nM,Active,5.56 ×10⁶ /M,42 nM,41 nM,,,,,,,,
CCOc1ccccc1NC(C)=C1C(=O)CC(c2ccccc2)CC1=O (stereo unspecified),180 nM,190 nM,Active,13 ×10⁶ /M,190 nM,100 nM,,,,,,,,
CC(Nc1ccccc1Oc1ccc(N)cc1)=C1C(=O)CC(c2ccccc2)CC1=O (stereo unspecified),39 nM,40 nM,Active,11.8 ×10⁶ /M,37 nM,47 nM,Active,Active,Active,Active,Active,Dose-dependent effect,,Active
CC(Nc1ccccc1Oc1ccccc1)=C1C(=O)CC(c2ccccc2)CC1=O (stereo unspecified),79 nM,86 nM,Active,6.46 ×10⁶ /M,170 nM,160 nM,,,,,,,,
COc1ccc(/C=C\c2cc(OC)c(OC)c(OC)c2)cc1OP(=O)(O)O [FOSBRETABULIN DISODIUM],,13 nM,,,,,,,,,,,,
